In PubChem BioAssay AID2520 (Sanford-Burnham Center for Chemical Genomics, 2010) one finds activation data, which are given here for 91 compounds.

The whole screen tested about 330,000 compounds, of which about 350 (0.11%) were called active. The full list was thinned out, with actives kept by preference. Values without a mark were called inactive.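 How the source made its calls: active means activation more than six SD over the plate average, tested at 20 µM; inactive means the rest.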

For the assay, the target named is Apelin receptor (Homo sapiens) (UniProt P35414). Put plainly: APJ activation via beta-arrestin recruitment – CHO-K1 cells, PathHunter beta-arrestin, luminescence, primary screen (AID 2520). As to conditions: at 20 µM, active compounds read high, 0% DMSO wells, 100% apelin. In a few lines: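 Assay system: CHO-K1 cells stably expressing ProLink-tagged human APJ and arrestin–beta-gal acceptor. Compound dosing: 20 µM single point, 1% DMSO. Times: 16-18 h seeding, 90 min dark compound exposure, 60 min detection. Detection: beta-gal luminescence. Evaluation: APJ–arrestin association signal. Controls: negative DMSO alone, positive Apelin-13 at 10 nM.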
Chain of Apelin receptor (Homo sapiens) (P35414 whole entry, looked up): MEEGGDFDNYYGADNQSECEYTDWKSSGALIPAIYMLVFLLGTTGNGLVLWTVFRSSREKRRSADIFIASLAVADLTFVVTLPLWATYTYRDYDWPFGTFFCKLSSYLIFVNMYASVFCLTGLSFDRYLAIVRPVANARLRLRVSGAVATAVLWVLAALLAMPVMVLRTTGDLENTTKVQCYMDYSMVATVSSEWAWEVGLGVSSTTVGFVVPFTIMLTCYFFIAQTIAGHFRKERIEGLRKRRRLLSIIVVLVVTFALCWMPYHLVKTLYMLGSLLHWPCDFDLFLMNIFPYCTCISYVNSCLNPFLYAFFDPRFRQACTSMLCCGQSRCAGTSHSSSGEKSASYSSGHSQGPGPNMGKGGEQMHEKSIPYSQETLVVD
On the technique in general: Recruitment of arrestin is a read-out of receptor activation apart from second messengers.
Consider `Cc1nn(CC(=O)NC2CCCCC2)c(=O)c2cccn12`, for which the activation was -3.35%.
With `CN(C)c1nc2n(c(=O)n1)CCO2` the figure was -2.79%.
On to `O=C(O)c1cccc2c1C(=O)N(C1CCCCC1)C2`, for which the activation is -1.33%.
Under `COc1cc(C(=O)Nc2cc(C(F)(F)F)ccc2N2CCOCC2)ccc1O` stands -3.45%.
With `COc1ccc(S(=O)(=O)Nc2ccc(F)cc2)c(C)c1C` the figure was -0.449%; with `CCCCn1nnnc1NCc1cc(OC)c(OC)c(OC)c1`, -4.13%.
With `CN(C(=O)c1cccc(NC(=O)Cc2ccc([N+](=O)[O-])cc2)c1)C1CCC1` the figure was 0.477%; with `Cc1ccccc1NC(=O)CSc1nc2ccc(Nc3nc(N4CCOCC4)nc(N4CCOCC4)n3)cc2s1`, 8.35%.
For `CCOC(=O)c1sc(=NC(=O)/C=C/c2cccs2)n(C)c1C`, the activation was -1.39%.
`Brc1ccc(CN2CC[C@H]3C=CCc4cccc(c43)C2)cc1`: the activation is -1.27%.
For the compound `Cc1ccc2nc(-c3ccc(NC(=O)c4cccnc4)cc3)oc2c1`, the activation is 14.6% (active).
Under `O=[N+]([O-])c1ccccc1N/N=C1\CCc2ccccc21` stands -0.52%.
With `O=C(OCCN1C(=O)c2ccccc2C1=O)Oc1ccccc1` the figure was -1.77%; with `CCN1CN(Cc2ccccc2)CNC1=S`, -0.233%.
With `CCCc1ccc(OCc2ccc(C(=O)N/N=C/c3cccc([N+](=O)[O-])c3)o2)c(OC)c1` the figure was 47.7% (active); with `COCCCNC(=S)N(CCN(C)C)Cc1cc2cc3c(cc2[nH]c1=O)OCCO3`, -4.21%; with `O=C(O)C1CCCN1S(=O)(=O)c1ccc(Br)cc1` (stereo unspecified), -2.7%.
For `Cc1n[nH]c(=O)n1-c1ccc(Oc2ccccc2)cc1`, the activation was -4.14%.
Under `COc1cccc(OC)c1CN(C)C(=O)c1cnccc1C(F)(F)F` stands -2.03%; under `Cc1cc(NC(=O)Nc2ccccc2[N+](=O)[O-])no1`, -0.224%; under `O=C(CSc1nc(Nc2ccccc2)nc(N2CCOCC2)n1)Nc1cc(Cl)ccc1O`, 40.8% (active).
Under `CN(C)N1C(N)=C(C#N)C(c2ccc(Br)cc2)C2=C1CCCC2=O` (stereo unspecified) stands 0.53%.
`O=C(c1ccc(-c2ccccc2)cc1)C1CCCN(C(=O)c2cncs2)C1` (stereo unspecified): the activation was 1.31%.
Under `Cc1noc(C)c1C(=O)NCC1COc2ccccc2O1` (stereo unspecified) stands -2.37%; under `COc1ccc(NC(=O)CSc2nncc(=O)n2N)cc1OC`, -6.25%.
Under `O=S(=O)([N-]c1nc2ccccc2nc1-[n+]1ccc(Cc2ccccc2)cc1)c1ccc(Br)s1` stands 3.3%; under `COc1ccc(C)cc1NC(=O)c1cc(-c2ccccc2)nc2c1cnn2C(C)C`, -4.65%; under `CCc1ccc2c(c1)cc(CN(C(=S)Nc1ccccc1Cl)C1CC1)c1nnnn12`, 4.19%.
With `N#Cc1cccc(NC(=O)COC(=O)c2ccccc2C(=O)c2ccc(Cl)c([N+](=O)[O-])c2)c1`, the activation is -0.51%.
Under `Cc1nn(Cc2ccccc2)c(C)c1C(=O)NCCCN1CCCC1=O` stands -4.22%.
Under `Cc1ccc(O/C=C2\OC(=O)c3ccccc32)cc1` stands -1.88%; under `COCC(=O)Nc1cc(C(=O)OC)cc(C(=O)OC)c1`, -0.719%.
Regarding `O=Cc1c(NCCc2cccc(F)c2)c2ccccc2[nH]c1=O`, the activation is -3.46%.
With `CN(C)c1ccc(C(CC(=O)O)C(=O)O)cc1` (stereo unspecified) the figure was -1.37%; with `CCCCCCCCCCCCC(NC(C)=O)(C(=O)OCC)C(=O)OCC`, -3.1%; with `Cc1ccc(S(=O)(=O)N(C)C)cc1NC(=O)/C=C/c1cccs1`, 2.48%.
With `CSc1ncc(C(=O)Nc2ccc(C)cc2C)c(C)n1` the figure was -0.333%.
For `CN1CCC(=O)N([C@H](CO)Cc2ccccc2)CC1`, the activation was -1.16%.
Under `CC1=C(C/C=C(\C)CCCC(C)CCCC(C)CCCC(C)C)C(=O)c2ccccc2C1=O` (stereo unspecified) stands 16.4%; under `O=C(NCCc1ccc(Cl)cc1)C1CCCN1C(=O)NCc1ccccc1` (stereo unspecified), 0.456%; under `CSc1cccc(NC(=S)N(C(C)C)C(C)c2ccccn2)c1` (stereo unspecified), 1.84%.
Under `COc1ccc(C)cc1NC(=O)CSc1nnc(CC(=O)Nc2ccccc2F)n1C` stands -3.35%; under `CC(=O)N1CCCc2cc(S(=O)(=O)N3CCCC(C(=O)NCc4ccc(Cl)cc4)C3)ccc21` (stereo unspecified), -0.0955%.
Under `CN(CCC1CCOCC1)Cc1cn[nH]c1-c1ccc(-c2ccccc2)cc1` stands -3.69%; under `CC(=O)Nc1ccc(Sc2ccccc2C(=O)N2CCCC2)cn1`, -0.519%; under `O=C(c1cnn2ccccc12)N1CCc2ccccc21`, -0.0654%.
`COc1cccc(N(CC(=O)NC2CCCC2)C(=O)Cn2nnc(-c3ccc(C)o3)n2)c1`: the activation is 2.12%.
Under `CCN1C(=O)c2cccc3c(S(=O)(=O)Nc4ccccc4O)ccc1c23` stands 2.45%.
On to `CN1CCN(S(=O)(=O)c2ccc(Nc3ccc(F)cc3)nc2)CC1`, for which the activation is 7.91%.
With `CC(C)NC(=O)Nc1cccc2c1O[C@@H](CN(C)S(=O)(=O)c1ccc(F)cc1)[C@@H](C)CN([C@H](C)CO)C2=O` the figure was -0.163%; with `CC(=O)N1CCCc2cc(S(=O)(=O)N3CCCC(C(=O)N4CCN(c5cccc(Cl)c5)CC4)C3)ccc21` (stereo unspecified), 19.6% (active); with `COc1ccccc1N(C)S(=O)(=O)c1ccc(Cl)c(C(=O)Nc2ccncc2)c1`, 4.67%.
Under `COc1ccc(C)cc1NC(=O)CSc1nnc2ccc(-c3ccccn3)nn12` stands 1.64%.
Under `CCCN(c1ccc(C(C)C)cc1)S(=O)(=O)c1c(C)[nH]c(=O)[nH]c1=O` stands -2.76%; under `O=C(N[C@@H](Cc1c[nH]c2ccccc12)C(=O)O)OCC1c2ccccc2-c2ccccc21`, 7.88%; under `CN(C)S(=O)(=O)c1ccc(N/C=C(\[N+](=O)[O-])S(=O)(=O)c2ccccc2)cc1`, -4.82%.
In the case of `CCc1ccccc1NC(=O)CN(C)C(=O)COc1ccc(C)nc1[N+](=O)[O-]`, the activation is -1.82%.
With `O=C(CCCn1c(=O)c2sccc2n(CC(=O)NCC2CCCO2)c1=O)NCc1ccco1` (stereo unspecified) the figure was -4.48%; with `CC(C)=CCCC(C)CN1CCC(n2nccc2NC(=O)c2ccccc2)CC1` (stereo unspecified), 1.47%.
With `COc1ccc(C(=O)O/N=C(\N)Cc2ccc(Cl)cc2Cl)cc1OC` the figure was 11.8% (active); with `Cc1ccc(C(=O)O)cc1-c1ccc(/C=C2\SC(=O)N(CC(=O)Nc3ccc4c(c3)OCO4)C2=O)o1`, 0.103%; with `O=S(=O)(N1CCCCC1)N1CCNCC1`, 2.29%.
In the case of `CN(c1ccccc1)S(=O)(=O)c1ccc(Cl)c(C(=O)OCC(=O)N2CCOCC2)c1`, the activation is -4.02%.
Take `O=C(CCS(=O)(=O)c1ccc2c(c1)NC(=O)CS2)NCc1ccccc1Cl`: the activation is 0.174%.
Consider `Cc1ccc(NC(=O)CN(C)C(=O)c2cccc(S(=O)(=O)N3CCCC3)c2)cc1`, for which the activation is -1.65%.
With `CCOc1ccc(CN2CCN(Cc3ccon3)CC2CCO)cc1` (stereo unspecified) the figure was -0.588%; with `Cc1nn(C)cc1N1C(=O)c2cccc3c(N)ccc(c23)C1=O`, -0.917%.
Under `Cc1csc(SCC(=O)N(c2ccccc2)C(C)C)n1` stands -5.06%; under `O=C(N/N=C\C1CC=CCC1)c1ccc(Br)o1` (stereo unspecified), 8.95%.
Under `CCn1c(CSCc2c(Cl)cccc2Cl)n[nH]c1=S` stands -4.78%; under `COc1ccc(C/C(N)=N/OC(=O)c2ccco2)cc1OC`, 6.23%.
On to `CC(=O)NC(=S)Nc1ccc(NC(=O)c2cccnc2)cc1`, for which the activation is 3.75%.
In the case of `Cc1ccc(N(C(=O)Cc2cccs2)C2C=CS(=O)(=O)C2)cc1Cl` (stereo unspecified), the activation was -2.42%.
Under `COc1ccc(-n2c(=O)[nH]c3cc(C(=O)NCCc4ccc(OC)c(OC)c4)ccc3c2=O)c(OC)c1` stands -2.2%; under `CC1(c2ccccc2)NC(=O)N(CC(=O)Nc2cc(Cl)ccc2N2CCOCC2)C1=O` (stereo unspecified), -3.1%.
With `COC(=O)C1C(=O)CC(C)(O)C(C(=O)OC)C1c1ccc2c(c1)OCO2` (stereo unspecified) the figure was 2.74%; with `COC(=O)c1ccc(C)c(NC(=O)C2CC(=O)N(C3CCCC(C)C3C)C2)c1` (stereo unspecified), -2.02%; with `CCCn1c(=S)[nH]c2ccc(C(F)(F)F)cc21`, 0.385%.
Under `CCC(C)(C)C1CCC(=NNC(=O)c2ccc(Br)o2)CC1` (stereo unspecified) stands 19.8% (active); under `CCc1nn(-c2cc(Oc3cccc4ccccc34)nc(-c3ccccc3)n2)c(N)c1C#N`, -3.92%; under `CC(C)(C)C1CCC(=NNC(=O)c2ccc(Br)o2)CC1` (stereo unspecified), -3.06%.
With `CC1CN(C(=O)CCC(=O)NCCCN2CCC(Cc3ccccc3)CC2)c2cc(Cl)ccc2O1` (stereo unspecified), the activation is -4.59%.
Under `Cc1cc(C)c2[nH]c(=O)c(CN(Cc3ccccc3)C(=S)NCCCN(C)C)cc2c1` stands 20.2% (active).
Under `O=Cc1ccc(OCc2cn3ccccc3n2)cc1` stands -1.42%; under `CC(=O)c1ccccc1OCc1ccc(C(=O)c2ccccc2)cc1`, -3.74%.
Under `CCc1ccc(CN(C)C(=O)CCc2nnc(-c3ccc(-c4ccccc4)cc3)o2)nc1` stands -3.94%.
As to `CCCCNC(=O)c1ccccc1NC(=O)C1=C(C)OCCS1`, the activation was 0.515%.
Under `CCCCc1cc(=O)oc2c(C)c(OCC(=O)N3CCC(C(N)=O)CC3)ccc12` stands -4.2%.
Under `COc1cc(NC(=O)C2=C(C)OCCS2)c(Cl)cc1C(=O)NCCN1CCN(C)CC1` stands 18.9% (active); under `CN1C(=O)c2ccccc2C(C(=O)NCCCN2CCCC2)C1c1c[nH]c2ccccc12` (stereo unspecified), -1.97%.
With `Fc1ccc(CNCc2ccc(Br)cc2)cc1` the figure was -1.03%.
